Source: ChEMBL document CHEMBL1121691, “Inhibition of cholesterol side-chain cleavage. 4. Synthesis of A or B ring modified azacholesterols” (J Med Chem, 1981)

Experiments:
Conditions in all cases: cattle
[1] = target: T1, cholesterol side-chain cleavage cytochrome P450 (mitochondrial) (Bos taurus, UniProt P00189); assay: Percent inhibition of cholesterol side-chain cleavage cytochrome P450 at 100 uM in bovine adrenocortical mitochondrial acetone powder preparations
T1 sequence (P00189 whole entry): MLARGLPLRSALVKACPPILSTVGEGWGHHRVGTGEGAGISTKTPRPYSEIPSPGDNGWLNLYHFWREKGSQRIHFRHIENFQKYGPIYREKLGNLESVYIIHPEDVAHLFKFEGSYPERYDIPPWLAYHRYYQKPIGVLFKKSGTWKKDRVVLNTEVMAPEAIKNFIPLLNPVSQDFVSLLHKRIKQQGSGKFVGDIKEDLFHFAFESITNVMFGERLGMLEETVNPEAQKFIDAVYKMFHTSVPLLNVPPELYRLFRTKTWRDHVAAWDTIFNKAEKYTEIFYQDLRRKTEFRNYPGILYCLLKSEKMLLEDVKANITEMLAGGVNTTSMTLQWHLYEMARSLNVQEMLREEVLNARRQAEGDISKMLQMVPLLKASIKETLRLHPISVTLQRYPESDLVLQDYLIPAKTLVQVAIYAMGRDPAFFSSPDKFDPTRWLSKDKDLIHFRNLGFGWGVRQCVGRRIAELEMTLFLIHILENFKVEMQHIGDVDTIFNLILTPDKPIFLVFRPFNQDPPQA
Method in brief: (§1)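 CSCC activity in adrenal preparations assayed by the previously reported method. Inhibitor tested at a final concentration of 100 μM or below. Isocaproic acid product volatilized in a heated vacuum desiccator and measured by liquid scintillation counting. Percent inhibition is taken from at least six data points across two separate experiments, with standard deviation from the mean.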

[2] = target: T1, cholesterol side-chain cleavage cytochrome P450 (mitochondrial); assay: Percent inhibition of cholesterol side-chain cleavage cytochrome P450 at 1 uM in bovine adrenocortical mitochondrial acetone powder preparations; method in brief: as §1
[3] = target: T1, cholesterol side-chain cleavage cytochrome P450 (mitochondrial); assay: Percent inhibition of cholesterol side-chain cleavage cytochrome P450 at 10 uM in bovine adrenocortical mitochondrial acetone powder preparations; method in brief: as §1

| inhibition at 100 µM [1] [%] | inhibition at 1 µM [2] [%] | inhibition at 10 µM [3] [%] | Compound |
| --- | --- | --- | --- |
| 3 | – | – | CO[C@@H]1CC[C@@]2(C)C(CC[C@H]3[C@@H]4CC[C@H](N(C)CCCC(C)C)[C@@]4(C)CC[C@@H]32)C1 (some centres undefined) |
| 99 | 14 | 86 | CO[C@H]1CC[C@@]2(C)C(=CC[C@H]3[C@@H]4CC[C@H](C(C)NCCC(C)C)[C@@]4(C)CC[C@@H]32)C1 (some centres undefined) |
| 93 | 10 | 75 | CC(C)CCNC(C)[C@H]1CC[C@H]2[C@@H]3CC=C4C[C@@H](O)CC[C@]4(C)[C@H]3CC[C@]12C (some centres undefined) |
| 5 | – | – | CO[C@H]1CCC2(C)C(CC[C@@H]3[C@@H]2CCC2(C)[C@@H](N(C)CCCC(C)C)CC[C@@H]32)C1 (some centres undefined) |
| 26 | – | – | CC(C)CCCN(C)[C@H]1CC[C@H]2[C@@H]3CCC4C[C@@H](O)CC[C@]4(C)[C@H]3CC[C@]12C (some centres undefined) |
| 21 | – | – | CO[C@H]1CC[C@@]2(C)C(CC[C@H]3[C@@H]4CC[C@H](C(C)NCCC(C)C)[C@@]4(C)CC[C@@H]32)C1 (some centres undefined) |
| 3 | – | – | CC(C)CCNC(C)[C@H]1CC[C@H]2[C@@H]3CCC4CC(=O)CC[C@]4(C)[C@H]3CC[C@]12C (some centres undefined) |
| 86 | – | 30 | CO[C@H]1CCC2(C)C(=CCC3C2CCC2(C)C3CC[C@@H]2N(C)CCCC(C)C)C1 (some centres undefined) |
| 100 | 12 | 89 | CCC(C)CNC(C)[C@H]1CC[C@H]2[C@@H]3CC=C4C[C@@H](OC)CC[C@]4(C)[C@H]3CC[C@]12C (some centres undefined) |

| Compound | inhibition at 100 µM [1] [%] | inhibition at 1 µM [2] [%] | inhibition at 10 µM [3] [%] |
| --- | --- | --- | --- |
| CC(C)CCCN(C)[C@H]1CCC2C3CC=C4C[C@@H](O)CCC4(C)C3CCC21C (some centres undefined) | 78 | – | 29 |
| CC(C)CCNC(C)[C@H]1CC[C@H]2[C@@H]3CCC4C[C@@H](O)CC[C@]4(C)[C@H]3CC[C@]12C (some centres undefined) | 28 | – | – |
